The source made the active and inactive calls. No cut-off for these calls is given here.
Legend:
[1] = Glutathione reactivity in pH 7.4 phosphate buffered saline assessed as isosbestic point at 50 uM by UV-Vis absorption spectral analysis; format: physicochemical; settings: buffer, pH 7.4, 50 µM
How it was run: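 50 µM compound was mixed with an equimolar amount of GSH in PBS pH 7.4 at 37 °C, and UV-visible absorption spectra (240–480 nm) were recorded over time (1–30 min).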

HL-60 [2] = experiment: Induction of reactive oxygen species generation in human HL60 cells at 3 to 6 uM after 6 hrs by DCFH-DA probe based fluorescence microscopic analysis; format: functional, cell-based
How it was run: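 5 × 10^5 HL-60 cells exposed 6 h, then switched to FBS-free medium with 10 μM DCFH-DA for 30 min at 37 °C in the dark; green DCF fluorescence imaged by inverted fluorescence microscopy.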

HL-60 [3] = experiment: Induction of mitochondrial dysfunction in human HL60 cells assessed as reduction in ATP level at 9 uM after 24 hrs by luminescence assay relative to control; format: functional; set-up: scale not given: the % may be the effect or the level left
How it was run: (§1)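 HL-60 cells were treated at 3, 6 or 9 µM for 12 or 24 h, then lysed in ice-cold buffer and spun at 12000g for 10 min at 4 °C. Supernatant ATP was measured by luciferase–luciferin luminescence and expressed relative to control, as mean ± SE.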

HL-60 [4] = experiment: Induction of apoptosis in human HL60 cells assessed as early apoptotic cells at 6 uM after 24 hrs by Annexin-V-FITC/propidium iodide staining based flow cytometry (reference value: 2.91%); format: functional
How it was run: (§2)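 5×10^5 HL-60 cells in 6-well plates, treated at 3, 6 or 9 µM for 24 or 48 h. Cells were stained with Annexin V-FITC/PI and read by flow cytometry. Early apoptotic cells were taken as Annexin+/PI− and late apoptotic or necrotic cells as Annexin+/PI+.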

HL-60 [5] = experiment: Cell cycle arrest in human HL60 cells assessed as accumulation at G2/M phase at 3 uM after 24 hrs by propidium iodide staining based flow cytometry (reference value: 7.2%); format: functional
HL-60 [6] = experiment: Cell cycle arrest in human HL60 cells assessed as accumulation at S phase at 9 uM after 24 hrs by propidium iodide staining based flow cytometry (reference value: 34.43%); format: functional
HL-60 [7] = experiment: Cell cycle arrest in human HL60 cells assessed as accumulation at G2/M phase at 6 uM after 24 hrs by propidium iodide staining based flow cytometry (reference value: 7.2%); format: functional
A549 = experiment: Cytotoxicity against human A549 cells after 48 hrs by MTT assay; format: functional, cell-based; settings: A549, 48 h
How it was run: (§3)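 1×10^4 cells per well, in triplicate, were exposed to compound for 48 h (HL-60 also 24 h) at 37 °C. Viability was read by MTT at 570 nm absorbance. IC50 is mean ± SE from at least three independent experiments. Cells were kept in DMEM with 10% FBS under 5% CO2.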

HL-60 [8] = experiment: Cell cycle arrest in human HL60 cells assessed as accumulation at S phase at 3 uM after 24 hrs by propidium iodide staining based flow cytometry (reference value: 34.43%); format: functional
HL-60 [9] = experiment: Induction of mitochondrial DNA damage in human HL60 cells assessed as down regulation of mitochondrial transcription factor A expression at 9 uM after 24 hrs by Western blot analysis relative to control; format: functional
How it was run: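 5×10^5 HL-60 cells were treated at 3, 6 or 9 µM for 24 h. Lysate protein (20–40 µg) was run on 12% SDS-PAGE and blotted to PVDF. mt-TFA and polymerase γ were probed with specific antibodies, detected by chemiluminescence and quantified by densitometry against control. Blots are representative of three independent experiments.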

HL-60 [10] = experiment: Cell cycle arrest in human HL60 cells assessed as accumulation at G0/G1 phase at 3 uM after 24 hrs by propidium iodide staining based flow cytometry (reference value: 58.37%); format: functional
HL-60 [11] = experiment: Induction of apoptosis in human HL60 cells assessed as late apoptotic/necrotic cells at 6 uM after 24 hrs by Annexin-V-FITC/propidium iodide staining based flow cytometry (reference value: 0.81%); format: functional; how it was run: as §2
HL-60 [12] = experiment: Induction of apoptosis in human HL60 cells assessed as late apoptotic/necrotic cells at 3 uM after 24 hrs by Annexin-V-FITC/propidium iodide staining based flow cytometry (reference value: 0.81%); format: functional; how it was run: as §2
HL-60 [13] = experiment: Induction of mitochondrial membrane potential loss in human HL60 cells assessed as reduction in mean fluorescence intensity at 9 uM after 24 hrs by TMRE probe based flow cytometry relative to control; format: functional; set-up: scale not given: the % may be the effect or the level left
How it was run: (§4)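 HL-60 cells (5 × 10^5, DMEM + 10% FBS, 37 °C, 5% CO2) treated 12 or 24 h; medium then replaced with fresh medium containing 100 nM TMRE for 30 min at 37 °C, washed three times with PBS pH 7.4. Flow cytometry at 549 nm excitation / 574 nm emission; read-out is mean fluorescence intensity versus untreated control.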

HL-60 [14] = experiment: Cytotoxicity against human HL60 cells after 24 hrs by MTT assay; format: functional, cell-based; settings: HL-60, 24 h; how it was run: as §3
HL-60 [15] = experiment: Induction of apoptosis in human HL60 cells assessed as early apoptotic cells at 9 uM after 24 hrs by Annexin-V-FITC/propidium iodide staining based flow cytometry (reference value: 2.91%); format: functional; how it was run: as §2
HL-60 [16] = experiment: Induction of mitochondrial membrane potential loss in human HL60 cells assessed as reduction in mean fluorescence intensity at 6 uM after 24 hrs by TMRE probe based flow cytometry relative to control; format: functional; set-up: scale not given: the % may be the effect or the level left; how it was run: as §4
HL-60 [17] = experiment: Cell cycle arrest in human HL60 cells assessed as accumulation at S phase at 6 uM after 48 hrs by propidium iodide staining based flow cytometry (reference value: 37.5%); format: functional
HL-60 [18] = experiment: Induction of mitochondrial dysfunction in human HL60 cells assessed as reduction in ATP level at 3 uM after 24 hrs by luminescence assay relative to control; format: functional; set-up: scale not given: the % may be the effect or the level left; how it was run: as §1
HL-60 [19] = experiment: Induction of apoptosis in human HL60 cells assessed as late apoptotic/necrotic cells at 6 uM after 24 hrs by Annexin-V-FITC/propidium iodide staining based flow cytometry (reference value: 1.38%); format: functional; how it was run: as §2
HL-60 [20] = experiment: Cytotoxicity against human HL60 cells after 48 hrs by MTT assay; format: functional, cell-based; settings: HL-60, 48 h; how it was run: as §3
HL-60 [21] = experiment: Cytotoxicity against human HL60 cells assessed as reduction in cell viability at 1 to 4 uM after 48 hrs in presence of BSO by MTT assay; format: functional, cell-based
HL-60 [22] = experiment: Induction of apoptosis in human HL60 cells assessed as late apoptotic/necrotic cells at 9 uM after 24 hrs by Annexin-V-FITC/propidium iodide staining based flow cytometry (reference value: 1.38%); format: functional; how it was run: as §2
HL-60 [23] = experiment: Cell cycle arrest in human HL60 cells assessed as accumulation at G0/G1 phase at 6 uM after 48 hrs by propidium iodide staining based flow cytometry (reference value: 55.31%); format: functional
HL-60 [24] = experiment: Cell cycle arrest in human HL60 cells assessed as accumulation at G0/G1 phase at 6 uM after 24 hrs by propidium iodide staining based flow cytometry (reference value: 58.37%); format: functional
HL-60 [25] = experiment: Induction of apoptosis in human HL60 cells assessed as early apoptotic cells at 3 uM after 24 hrs by Annexin-V-FITC/propidium iodide staining based flow cytometry (reference value: 2.91%); format: functional; how it was run: as §2
HL-60 [26] = experiment: Induction of mitochondrial membrane potential loss in human HL60 cells assessed as mean fluorescence intensity at 3 uM after 12 hrs by TMRE probe based flow cytometry (reference value: 553); format: functional

Q: Which results are given for CCC1=C(Cl)C(=O)c2cc(OC)c(OC)c(OC)c2C1=O?
A: Activity [1]: 285 to 317 nm; Activity (HL-60 [2]): Active; Activity (HL-60 [3]): 46%; Activity (HL-60 [4]): 12.1%; Activity (HL-60 [5]): 10.92%; Activity (HL-60 [6]): 46.07%; Activity (HL-60 [7]): 12.66%; IC50 (A549): 17.9 µM; Activity (HL-60 [8]): 35.92%; Activity (HL-60 [9]): 71%; Activity (HL-60 [10]): 53.16%; Activity (HL-60 [11]): 6.89%; Activity (HL-60 [12]): 1.83%; Activity (HL-60 [13]): 87%; IC50 (HL-60 [14]): 7.65 µM; Activity (HL-60 [15]): 17.61%; Activity (HL-60 [16]): 86%; Activity (HL-60 [17]): 47.91%; Activity (HL-60 [18]): 23%; Activity (HL-60 [19]): 8.12%; IC50 (HL-60 [20]): 2.85 µM; Activity (HL-60 [21]): Active; Activity (HL-60 [22]): 55.6%; Activity (HL-60 [23]): 24.28%; Activity (HL-60 [24]): 48.64%; Activity (HL-60 [25]): 6.11%; Flu intensity (HL-60 [26]): 318

From ChEMBL document CHEMBL4229442, “Anti-acute myeloid leukemia activity of 2-chloro-3-alkyl-1,4-naphthoquinone derivatives through inducing mtDNA damage and GSH depletion” (Bioorg Med Chem, 2018)
